What was measured:
[1] = tested on: chloroquine-resistant P. falciparum Dd2 parasites; test: SYBR Green I dose–response assay against Dd2 parasites; assay type: cell-based; settings: Plasmodium falciparum, DD2, read-out: EC50 Dd2, chloroquine-resistant P. falciparum Dd2, three or more independent experiments
How it was run: (§1)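 Dose–response EC50 values, each from three or more independent experiments. Dd2 and 3D7 runs use chloroquine as comparator. The selectivity index is calculated as HepG2 EC50 divided by Dd2 EC50.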

[2] = tested on: wild-type P. falciparum 3D7 cells; test: dose–response assay against 3D7 cells; assay type: cell-based; settings: Plasmodium falciparum, 3D7, read-out: EC50 3D7
How it was run: as §1

| SMILES | EC50 [1] [µM] | EC50 [2] [µM] |
| --- | --- | --- |
| CC[C@@]12C=C(C(=O)OC)n3c(c(c4ccccc43)CCN(C(=O)c3ccncc3)CCC1)[C@@H]2c1ccc(O)cc1 [Compound 31, methyl (11S,19S)-11-ethyl-19-(4-hydroxyphenyl)-15-(pyridine-4-carbonyl)-8,15-diazatetracyclo[9.6.2.0^2,7.0^8,18]nonadeca-1(18),2(7),3,5,9-pentaene-9-carboxylate] | 5.9 ± 0.26 |  |
| CCN(CC)CCCC(C)Nc1ccnc2cc(Cl)ccc12 (centres unmarked) [Chloroquine, reference compound] | 0.19 | 0.017 |
| CC[C@@]12C=C(C(=O)OC)n3c(c(c4ccccc43)CCN(C(=O)C3CCCCC3)CCC1)[C@@H]2c1ccc(O)cc1 [Compound 23, methyl (11S,19S)-15-cyclohexanecarbonyl-11-ethyl-19-(4-hydroxyphenyl)-8,15-diazatetracyclo[9.6.2.0^2,7.0^8,18]nonadeca-1(18),2(7),3,5,9-pentaene-9-carboxylate] | 2.53 ± 0.34 |  |
| CC[C@@]12C=C(C(=O)OC)n3c(c(c4ccccc43)CCN(C(=O)c3ccc(OC)nc3)CCC1)[C@@H]2c1ccc(O)cc1 [Compound 21, methyl (11S,19S)-11-ethyl-19-(4-hydroxyphenyl)-15-(6-methoxypyridine-3-carbonyl)-8,15-diazatetracyclo[9.6.2.0^2,7.0^8,18]nonadeca-1(18),2(7),3,5,9-pentaene-9-carboxylate] | 0.63 ± 0.12 | 1.33 ± 0.18 |
| CC[C@@]12C=C(C(=O)OC)n3c(c(c4ccccc43)CCN(C(=O)c3ccccc3)CCC1)[C@@H]2c1ccc(O)cc1 [Compound 34, methyl (11S,19S)-15-benzoyl-11-ethyl-19-(4-hydroxyphenyl)-8,15-diazatetracyclo[9.6.2.0^2,7.0^8,18]nonadeca-1(18),2(7),3,5,9-pentaene-9-carboxylate] | 2.95 ± 1.14 | 6.6 ± 1.06 |
| CC[C@@]12C=C(C(=O)OC)n3c(c(c4ccccc43)CCN(/C=C/C(=O)OC)CCC1)[C@@H]2c1ccc(OC(C)=O)cc1 [Compound 19, Methyl (11S,19S)-19-[4-(acetyloxy)phenyl]-11-ethyl-15-[(1E)-3-methoxy-3-oxoprop-1-en-1-yl]-8,15-diazatetracyclo[9.6.2.0^2,7.0^8,18]nonadeca-1(18),2(7),3,5,9-pentaene-9-carboxylate] | 6.11 ± 1.56 |  |
| CC[C@@]12C=C(C(=O)OC)n3c(c(c4ccccc43)CCN(C(=O)c3ccc(C(F)(F)F)cc3)CCC1)[C@@H]2c1ccc(O)cc1 [Compound 24, methyl (11S,19S)-11-ethyl-19-(4-hydroxyphenyl)-15-[4-(trifluoromethyl)benzoyl]-8,15-diazatetracyclo[9.6.2.0^2,7.0^8,18]nonadeca-1(18),2(7),3,5,9-pentaene-9-carboxylate] | 1.54 ± 0.004 |  |
| CC[C@@]12C=C(C(=O)OC)n3c(c(c4ccccc43)CCN(C(C)=O)CCC1)[C@@H]2c1ccc(O)cc1 [Compound 20, methyl (11S,19S)-15-acetyl-11-ethyl-19-(4-hydroxyphenyl)-8,15-diazatetracyclo[9.6.2.0^2,7.0^8,18]nonadeca-1(18),2(7),3,5,9-pentaene-9-carboxylate] | > 20 | 12 ± 3.4 |
| CC[C@@]12C=C(C(=O)OC)n3c(c(c4ccccc43)CCN(C(=O)COCCOCCOC)CCC1)[C@@H]2c1ccc(O)cc1 [Compound 22, methyl (11S,19S)-11-ethyl-19-(4-hydroxyphenyl)-15-{2-[2-(2-methoxyethoxy)ethoxy]acetyl}-8,15-diazatetracyclo[9.6.2.0^2,7.0^8,18]nonadeca-1(18),2(7),3,5,9-pentaene-9-carboxylate] | 4.1 ± 0.55 |  |
| CC[C@@]12C=C(C(=O)OC)n3c(c(c4ccccc43)CCNCCC1)[C@@H]2c1ccc(O)cc1 [Compound 18, Methyl (11S,19S)-11-ethyl-19-(4-hydroxyphenyl)-8,15-diazatetracyclo[9.6.2.0^2,7.0^8,18]nonadeca-1(18),2(7),3,5,9-pentaene-9-carboxylate] | 10.8 ± 2.93 |  |

From publication PMC8359148 (ACS Omega, 2021)
